For series [1], the target named is Human immunodeficiency virus type 1 integrase (Human immunodeficiency virus 1, UniProt Q7ZJM1). Briefly: Inhibition of HIV1 integrase after 1 hr by ELISA. The procedure, abridged:
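ELISA with annealed oligos (7 nM): a 3′-biotin strand and a 5′-digoxigenin complementary strand. Integrase was diluted in 750 mM NaCl, 10 mM Tris pH 7.6, 10% glycerol, 1 mM β-mercaptoethanol, 0.1 mg/mL BSA. Reaction in 10 mM MgCl₂, 5 mM DTT, 20 mM HEPES pH 7.5, 5% PEG, 15% DMSO, 1 h at 37 °C. Detection by immunosorbent assay on avidin-coated plates.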
On the technique in general: An ELISA detects its analyte on a solid surface through an enzyme-linked reagent.

Series [2] in a line: Therapeutic index, ratio of CC50 for human HeLaP4 cells to EC50 for HIV1 […]. The following applies: read-out: Ratio CC50/EC50. The format is cell-based.
For series [3], the system named is Human immunodeficiency virus 1. The experiment in a line: Antiviral activity against HIV1 […] in human HeLaP4 cells assessed as beta-galactosidase activity after 72 hrs. The format is functional, organism-based. The following applies: Human immunodeficiency virus 1, HeLaP4, 72 h. The procedure, abridged:
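Virus (HIV-1 pNL4-3) made by transfecting P4 cells with the genomic clone. Infected CEM4fx cells in triplicate grown with increasing drug concentrations for 3 days. Supernatants collected at 72 h were used to infect HeLa-CD4-β-gal (P4) reporter cells for 24 h. Cells were lysed (50 mM 2-mercaptoethanol, 10 mM MgSO4, 25 mM EDTA, 0.125% NP40), incubated with CPRG, and read at 570 nm. Replicates averaged.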

Series [4] can be described thus: Cytotoxicity gainst human HeLaP4 cells after 3 days by MTT assay. The format is cell-based. In general terms: Tetrazolium dyes change colour on reduction, which living cells bring about.
Series [5] has as its system Human immunodeficiency virus 1. Briefly: Antiviral activity against HIV1 3B infected in human MT4 cells assessed as inhibition of virus-induced cytopathic effect by MTT assay. Type of series: functional. The following applies: Human immunodeficiency virus 1, 3B. The procedure, abridged:
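HIV-1 IIIB stock titred on MT-4 cells to find CCID50. MT-4 cells infected with 100–300 CCID50 in the presence of fivefold serial drug dilutions. Protection from virus-induced cytopathic effect read by MTT reduction to formazan, measured spectrophotometrically. EC50 taken as the concentration giving 50% protection.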

Series [6] relates to MT4. Briefly: Cytotoxicity gainst human MT4 cells after 3 days by MTT assay. The format is cell-based. The following applies: MT4, 72 h. The procedure, abridged: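 MT-4 cells in the MT-4/MTT format. CC50 determined in parallel with the antiviral EC50 using the MTT formazan read-out.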
Series [7] can be described thus: Therapeutic index, ratio of CC50 for human MT4 cells to EC50 for HIV1 3B. Type of series: cell-based. The following applies: read-out: Ratio CC50/EC50. The procedure, abridged: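 MT-4 cells were infected with 100–300 CCID₅₀ of HIV-1 IIIB, with the CCID₅₀ titrated on MT-4 cells. Drugs were added as fivefold serial dilutions. Protection from virus-induced cytopathic effect was read by MTT reduction to formazan, giving EC₅₀, and CC₅₀ was determined in parallel.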

The source of these data is ChEMBL document CHEMBL1177673, “New 2-arylnaphthalenediols and triol inhibitors of HIV-1 integrase--discovery of a new polyhydroxylated antiviral agent” (Bioorg Med Chem, 2010).

SMILES strings stand for the structures.

Sequence of Human immunodeficiency virus type 1 integrase (Q7ZJM1 whole entry): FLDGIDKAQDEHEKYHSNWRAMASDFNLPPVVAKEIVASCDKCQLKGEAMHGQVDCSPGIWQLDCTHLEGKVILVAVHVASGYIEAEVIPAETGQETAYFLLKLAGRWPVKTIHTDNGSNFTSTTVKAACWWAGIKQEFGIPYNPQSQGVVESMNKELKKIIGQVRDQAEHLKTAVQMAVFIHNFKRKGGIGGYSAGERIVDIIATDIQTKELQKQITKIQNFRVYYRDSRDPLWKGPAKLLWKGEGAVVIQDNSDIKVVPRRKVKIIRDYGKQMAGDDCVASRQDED

What is called IC50 is the midpoint of a concentration-inhibition curve. A high value points to a need for much substance. For the compound `Oc1ccccc1-c1ccc2c(O)c(O)ccc2c1`, in series [1], half-maximal inhibition (IC50) was put at 10 µM. In other words, the double-digit micromolar range. The same measure, in the same setting: under `Oc1cccc(-c2ccc3c(O)c(O)ccc3c2)c1` stands 4.8 µM; under `Oc1ccc2cc(-c3ccccc3C(F)(F)F)ccc2c1O`, 6 µM. Compound `Oc1ccc2cc(-c3ccc(C(F)(F)F)cc3)ccc2c1O` came in with a concentration for half-maximal inhibition (IC50) in series [1] of 10 µM. This IC50 lies about 1.7-fold higher than the previous one.

Regarding `Oc1ccc2cc(-c3cccc(C(F)(F)F)c3)ccc2c1O`, in series [1], the half-maximal inhibitory concentration (IC50) was found to be 10 µM. The term EC50 denotes the concentration at which the effect is half-maximal. What is called CC50 is the concentration at which the toxic effect on the cells reaches its halfway point. For the compound `Oc1ccc(-c2ccc3cc(O)c(O)cc3c2)cc1O`, the selectivity ratio in series [2] is 5. Further, the concentration giving a half-maximal response (EC50) in series [3] turned out to be 9.9 µM. The compound further displayed a cytotoxic concentration (CC50) at 72 h in series [4] of 51 µM. For the compound `Oc1cc(-c2ccc3cc(O)c(O)c(O)c3c2)cc(O)c1O`, the IC50 in series [1] amounted to 0.5 µM. Also, the EC50 in series [5] was found to be 1000 nM. For the same compound, the cytotoxic concentration (CC50) in series [6] was > 1000 nM. With `Oc1ccc(-c2ccc3c(O)c(O)ccc3c2)cc1O`, in series [1], the IC50 was 2.2 µM. For the same compound, the concentration for a half-maximal effect (EC50) in series [3] was determined as 40 µM. The CC50 at 72 h in series [4] is > 100 µM. With `O=C1C(=O)c2cc(-c3cc(O)c(O)c(O)c3)ccc2C(Oc2c(O)cc(-c3ccc4cc(O)c(O)c(O)c4c3)cc2O)=C1O`, in series [1], the IC50 stood at 0.85 µM. The selectivity ratio in series [7] came to 19; in series [2] it was 74. Moreover, the EC50 in series [3] amounted to 1.15 µM. In addition, half-maximal cytotoxicity in series [4] (CC50 at 72 h) was put at 85 µM. In series [1], `Oc1ccc(-c2ccc3c(O)c(O)ccc3c2)cc1` showed a half-inhibitory concentration (IC50) of 8.1 µM. `Oc1cccc(-c2ccc3c(O)c(O)ccc3c2)c1O`: half-maximal inhibition in series [1] (IC50) required 1 µM. Besides, the half-maximal effective concentration (EC50) in series [3] was > 100 µM. Besides, the CC50 at 72 h in series [4] was > 100 µM.

In the case of `Oc1ccc2cc(-c3cccc(F)c3)ccc2c1O`, half-maximal inhibition in series [1] (IC50) was put at 9.6 µM. Same read-out and setting: with `Oc1ccc2cc(-c3ccccc3F)ccc2c1O` the figure was 7.3 µM; with `Oc1ccc2cc(-c3ccccc3)ccc2c1O`, 6 µM. Still for that read-out and setting: under `Oc1ccc2cc(-c3ccc(F)cc3)ccc2c1O` stands 8 µM.
